Measurements from different studies.
Each line is one published result; the experiments were not run side by side.
Target: Mitogen-activated protein kinase 10 (MAPK10, Homo sapiens, UniProt P53779)

| SMILES | read-out | action | technique | concentration | endpoint | value |
| --- | --- | --- | --- | --- | --- | --- |
| O=c1[nH]c2ccccc2n1C1CCN(Cc2ccc(-c3[nH]c4cc5ncnc5cc4nc3-c3ccccc3)cc2)CC1 | cell-free assay |  |  | 0.5 µM | remaining signal | 96% |
| COc1cc(Nc2ncc(F)c(Nc3ccc4c(n3)NC(=O)C(C)(C)O4)n2)cc(OC)c1OC | binding |  | competition with immobilised ligand | 10 µM | inhibition | 100% |
| NC(=O)c1nc(Nc2ccccc2)sc1NC(=O)C1CCCCC1 | cell-free assay |  | competition with immobilised ligand | 10 µM | remaining binding | 5.4% |
| Cn1cc(-c2cc(F)cc(N3CCn4c(cc5c4CCCC5)C3=O)c2CO)cc(Nc2ccc(N3CCN(C4COC4)CC3)cn2)c1=O | enzyme activity | inhibitor |  | 0.1 µM | inhibition | 5% |
| COc1ncccc1-c1cnn2ccc(N3CCN(C(=O)OC(C)C)CC3)nc12 | binding |  | competition with immobilised ligand | 1 µM | remaining binding | 100% |
| CC(C)(C)c1cc(C=C(C#N)C#N)cc(Br)c1O | enzyme activity | inhibitor |  | 0.5 µM | remaining activity | 92.5% |
| Cn1cncc1[C@](O)(COc1ccc(C#N)cc1-c1ccc(OC(F)(F)F)cc1)c1ccc(C#N)cc1 | cell-free assay |  | competition with immobilised ligand | 1 µM | remaining binding | 70% |
| Nc1ncc(-c2nc(N3CCOCC3)nc(N3CCOCC3)n2)c(C(F)F)n1 | binding |  | competition with immobilised ligand | 10 µM | remaining binding | 90% |
| N#CC1(c2ccccn2)CCN(Cc2cc(C(=O)O)c(=O)n3ccccc23)CC1 | cell-free assay |  | competition with immobilised ligand | 1 µM | remaining binding | 82% |
| Cc1nn(C)cc1-c1nc2c(N3CCN(Cc4ccc(Cl)cc4)CC3)c(Cl)cnc2[nH]1 | binding |  | competition with immobilised ligand | 1 µM | remaining binding | 100% |
